# According to the EternaBench riboswitch data:
# System: MS2 coat protein
# Assay: apparent Kd, MS2 coat protein; higher = weaker binding; RNA-MaP array; FMN 200 µM where present
# Outline: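 The titrant was SNAP-549-labelled MS2 coat protein, run from 0.7 or 1.5 nM in doubling steps to 3 µM. It was applied to designs transcribed by stalled E. coli RNA polymerase on Illumina sequencing-chip clusters, without ligand first and then with constant ligand, in 100 mM Tris-HCl pH 7.5, 80 mM KCl, 4 mM MgCl2, BSA, DTT, yeast tRNA and Tween-20. The apparent Kd is the median of filtered per-cluster binding-curve fits, with green signal normalised to red-channel RNA signal and control-cluster median Fmax.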
# [1] = designed as: OFF switch for flavin mononucleotide, no ligand
# [2] = ligand present: flavin mononucleotide, designed as: OFF switch for flavin mononucleotide
# [3] = designed as: ON switch for flavin mononucleotide, no ligand
# [4] = ligand present: flavin mononucleotide, designed as: ON switch for flavin mononucleotide
Sequence,apparent Kd [1],apparent Kd [2],apparent Kd [3],apparent Kd [4]
AUUAAAACAUAGGAUAUCGAAUUUAUCAUUUAACGAGAAGGAUGAACAUGAGGAUCACCCAUGUGGUAUCAUGG,361 nM,207 nM,,
AUUCCCAACCAGAAGGACAUGAGGAUCACCCAUGUAGGAUAUGGGUGGGCGACCCGAACUUGGACGAAAUCGCAAUUCUCACAC,,,57.8 nM,10.4 nM
CAUUAAUUCAUUAUAGUAAUUAUACAGGAUAUGUUACAUGAGGAUCACCCAUGUAUUCUUGGUAAACAGAAGGGUAUUUCUAGU,7.35 nM,9.31 nM,,
CUGAGCUGAGGAUAUACAUGAGGAUCACCCAUGUGGGCCUGCGAGGUUACUUGCACAUGUAGAAGGCAGUUCGG,136 nM,17.2 nM,,
UAUAUAUAGUAAGGAUAUGUAAAUAUUUUAUAAACAGAAGGUACUGACAUGAGGAUCACCCAUGUUUUAGUGUGGGCAUGUAGA,79.2 nM,139 nM,,
AGAUGACAAAGUCAUCUCUGACAGACAUGAGGAUCACCCAUGUAGGAUAUACUACUCAAAGAGUAGUAGAAGGACAUGUGUCUU,33 nM,95.7 nM,,
AGAUGACAAGGAUAUACUCGGGAUGCUAGUCGCGAAGAAGCACAUGAGGAUCACCCAUGUAGAAGGUGUAAGAA,122 nM,128 nM,,
GGAUGACAUAGUCAUCUUUAACGAACAUGAGGAUCACCCAUGUAGGAUAUGCUACUCAACGAGUAGCAGAAGGACAUGUGUCUU,25.9 nM,127 nM,,
UAUCUAUUUAUGGGAUUAGAAUAUGAGGAUAUCAUUUAUUUAUACAUGAGGAUCACCCAUGUUACUGAGAAGGCAUAUUUAAUA,,,13.4 nM,7.47 nM
CCAUCAGCGGGCGUAUCGGUUGGACAUGAGGAUCACCCAUGUAGAAGGACAGGAGUAUUUCGGCUGUAGGAUAUACAUUUGGUG,22.5 nM,52.7 nM,,
CCGGCUGCUGUGAGGAUAUGCCUGUGGGUGCGUGGGUAGAAGGCACAUGAGGAUCACCCAUGUCCUGCGGCUCG,501 nM,327 nM,,
GGAUAGGACAGAGGAUAUACGUGCUAGAGAUACUAGCAAAAUUUCAUCACAUGAGGAUCACCCAUGUAGAAGGCUGUCCUAUCG,4.81 nM,8.63 nM,,
GGUGCACGCACAGGAUAUCCGGCGGAGCUCGUCGGAGAAGGGUGACAUGAGGAUCACCCAUGUACGUGCAAUCCAGUUUGAGAG,,,23.8 nM,28.3 nM
GGAUAGGACAGAGGAUAUACGAGCUAGAGAUACUAGCAAAAUUUCCUCACAUGAGGAUCACCCAUGUAGAAGGCUGUCCUAUCG,17.5 nM,536 nM,,
AAUGGGCAGCAGAAGGCAUGUCAUAAGACAUGAGGAUCACCCAUGUAGUUAAGGCGAAAGCCGCAUGAGGAUAUGCUGCCCUAA,,,66 nM,6.71 nM
GAUUAACAUGAGGAUCACCCAUGUCGUUAUAUGGGAGGAUAUACGUGGACCGUAGUCCGCGUAGAAGGCCUAAUUG,,,311 nM,60.3 nM
UAAUAAAACGAUCGGCGAUCCAAACAUGAGGAUCACCCAUGUAGAAGGGACUCUACAAAGUAGAGUCAGGAUAUACGAGAUCGA,11.9 nM,208 nM,,
GUAGUGUAUGUAGGAUAUGUGAAGCAAAGCUUCACAGAAGGACAUGAGGAUCACCCAUGUAUUGCAGUCAGCAAUCUGACUGCU,41 nM,145 nM,,
UCGACGAAAGUCGAACGAUGUAGCAGAAGGACAUGAGGAUCACCCAUGUCAGCUGUAACAGCCAUGUAGGAUAUGCUACAUCGC,4.27 nM,5.7 nM,,
ACAUGAGGAUCACCCAUGUAUUACAUGGUUAAGUUUAUUAACAGAAGGCGAAAUUACCACUUUUUCGAGGAUAUGUUUUCUAUA,45.1 nM,58.4 nM,,
AGAAGUUUGUAGAAGGACGACUAAUUUGUAUUCGUAGGAUAUACUAUUUACAUGAGGAUCACCCAUGUUUAAAUGGAACAAUGU,7 nM,10.2 nM,,
GUCCCGAGGGAGAAGGGCUAGAAGGUCCAGCUUAUGUGUGUUGCAACAUGAGGAUCACCCAUGUAGCAGGAUAUCCCUUGUACA,18.1 nM,39.6 nM,,
UUAGGACGAAACAUGAGGAUCACCCAUGUGUUAUAAUUAAUAUAGGAUAUGUUUAUACUUUUUGGGCAGAAGGAUGAUAUUGCU,,,19.8 nM,16.8 nM
UGGUACAUGGGAGGAUAUCCUCAAGAGACAUGAGGAUCACCCAUGUAUUAUAAGCCGAAAGGCAUGGAGAAGGCCCAUGUACCU,,,75.4 nM,19.5 nM
ACAUGAGGAUCACCCAUGUAUUUGUAGGAUAUACUGUAUUGUUUAUUACUCUAAUUAAUAUGUUUGUAGAAGGACAUUGCAUGA,8.39 nM,9.86 nM,,
GGGCUGUCAGGAUAUAGUUCGAGUUCGGAAAUGAGCUUGAGCUAGAAGGGACAUGAGGAUCACCCAUGUGGCCC,31.1 nM,34.2 nM,,
UCUGGGUCUGUGAGGAUAUUGGGUCUGAAAGGGCUCGAGAAGGCACAUGAGGAUCACCCAUGUAAGGGCUCGGG,27.6 nM,21.6 nM,,
GCCUCAUAGUAGAAGGGACUUAGGCAGUUAAGCAUCAUGUCCAAUUAACAUGAGGAUCACCCAUGUCAGGAUAUACUAAGAGGC,8.03 nM,25.1 nM,,

Sequence,apparent Kd [1],apparent Kd [2],apparent Kd [3],apparent Kd [4]
CGCUGUCAUGCAGGAUAUGCAUUGGAUUACAAUGCAGAAGGGCGAUUACAUGAGGAUCACCCAUGUGUAGACAGUGAAGAAGAG,,,415 nM,34.4 nM
ACACAUGAGGAUCACCCAUGUAGCUGGCGUCUGCGCCAGCCACAGGAUAUACGGCUACACAAGCCGUAGAAGGGUGAUAAACAC,,,62.9 nM,27.2 nM
GGACAUUUACAGAAGGGCAAGUUGGAUCGCGGAUAACGCGAUCCGACUUGCAGGAUAUGUUGAACAUGAGGAUCACCCAUGUCC,,,12 nM,9.8 nM
CGUUAUUCAGGAUAUGGUGUGUUAUACAUGAGGAUCACCCAUGUAGAUCCUGGUUAGGCCUCAGAAGGGAAUGUUC,165 nM,145 nM,,
CAGGACAGAGGAUAUACAUAGAUACAGAUUCAUGUAGAACUACAUGAGGAUCACCCAUGUAGAAGGCUGACCUG,28.5 nM,221 nM,,
UGUGCUAUGUAGAAGGCAGAUCUGAUUCAGAUCUGAGGAUAUACAUGAGGAUCACCCAUGUUAUGCACCAGCACGAGAGUGCAG,9.17 nM,24 nM,,
ACUUAUGAAGGAUAUACUAGCGACAUGCACUCAACACGCGCACAUGAGGAUCACCCAUGUAGAAGGUCAAACAU,25.8 nM,23.1 nM,,
AAAGCUCAGAUAGGAUAUAUAGGAUAACUUAAGACCUAACAUGAGGAUCACCCAUGUGAUUAUUCGUAGAAGGAUCAUUGAACC,,,195 nM,209 nM
AGUAUGCACGCAGGAUAUACAUGAGGAUCACCCAUGUGGAACAGUGUAGUAUUAGUUGAUCCUCAGUAGAAGGGCGGUCGAAAU,82.5 nM,55.6 nM,,
AACUGAGCCCAAGGAUAUCCUCACUUCCACUACAUGAGGAUCACCCAUGUCAGAUCGUCUGUGUAGGAGAAGGUGGUGUACAUG,,,330 nM,623 nM
CUGAUGUGAGGAUAUCGGGCUACAGCCAGGCUGCUAGCAUACGAGAAGGCACAUGAGGAUCACCCAUGUGAGAA,48.3 nM,49.1 nM,,
GAGCUCAAGCAGAAGGCCGUAUGUCAAUCGACAUGAGGAUCACCCAUGUAUGAGCUCGGCGUCGCGGAGGAUAUGCAGGCUCUA,,,18.6 nM,6.63 nM
AGCUGUGGCAGAGGAUAUACUACUAUAAUCCAUUGCAAAUAGCGAUGGACAUGAGGAUCACCCAUGUAGAAGGCUGUCUCAGCA,38.9 nM,153 nM,,
AUAAAACAUGAGGAUCACCCAUGUAAGGAUAUGCGAAAAUAAAAUAAAAUAAAAUAAAGCAGAAGGUACAAAAA,51 nM,59.6 nM,,
UGCAUGUCAGGAUAUCGUGCAUACAACGAAAGUUCUAUGUGCGAGAAGGGACAUGAGGAUCACCCAUGUCUUCG,24 nM,67.4 nM,,
AUCAUCUUAUCAGGAUAUGCGUGUCGACGAAAGUAGACAAUCUUGAUAACAUGAGGAUCACCCAUGUAGAAGGGAUGAGAUGAU,46.6 nM,40.2 nM,,
AAAUCAGCAGGAUAUGCGAUGUUGUGCUAGAUAGCGGGACCACAUGAGGAUCACCCAUGUAGAAGGGCUGGAUA,57.5 nM,29.5 nM,,
GGAGACCUCAUAGGAUAUGCUGGACUUUGUCCAGCAGAAGGGUGAAAACAUGAGGAUCACCCAUGUAUGGUCUCCAAAUUUAAU,,,992 nM,327 nM
AGCUGUGGCCGAGGAUAUCUAAUAUCUCAAACCGAAAUAUAAUCGGACAUGAGGAUCACCCAUGUAGAGAAGGCGGUCUCAGCA,31.1 nM,85 nM,,
GUUUGUUAUUAGAAGGUGCCGGCGAGAGCCGCAACAUGAGGAUCACCCAUGUGUCGGUGACGACGCAAGGAUAUGGUGGUGGAU,,,308 nM,140 nM
UGUGUGUGACAGGAUAUGCUGGUUGUGAGACGGGUAGAAGGGUCUACAUGAGGAUCACCCAUGUGGCCGGUUGG,23.1 nM,20.6 nM,,
AGUAGAUCAGGAUAUACAUAAAUGAUAAUUAUGUACCUUCUACAUGAGGAUCACCCAUGUAGAAGGGAUCUACA,13.1 nM,11.9 nM,,
AUUGUAUGGGAAGGAUAUAGAAUAUUAUUUUAACAUGAGGAUCACCCAUGUAACCUUAUGUGUAGCUAGAAGGUCCGUUUAUUA,131 nM,157 nM,,
UUUUAACAUGAGGAUCACCCAUGUGAGGAUAUCGAAAUUUAUAUUAAUAUUUAUUAUACGAGAAGGCACAUUUU,73.6 nM,97 nM,,
GUCAGCUCGUGAGGAUAUACAUGUGCUGGAGACAGCAUUAAAUUUUUCACAUGAGGAUCACCCAUGUAGAAGGCACGAGCUGAU,18.4 nM,49.4 nM,,
GGUGCGCCAAGCCUUAAGACCGAACAUGAGGAUCACCCAUGUGAGGAUAUGACAGACGAAAGAAGUCAGAAGGCAUAAGGGUGG,7.12 nM,10.1 nM,,
GCACGGUUGCUAGGAUAUCCUUGCGAUUAGCAAGGAGAAGGAGCACAUGAGGAUCACCCAUGUACCUCAAUAAUCCAUCCGUGC,14.8 nM,14.2 nM,,
